In ChEMBL document CHEMBL1759861, “Synthesis of 9-substituted derivatives of berberine as anti-HIV agents” (Eur J Med Chem, 2011):

Experiments:
[1] = test system: Human immunodeficiency virus 1; assay: Antiviral activity against 0.05 MOI Human immunodeficiency virus 1 NL4.3 infected in human CEM cells expressing green fluorescent protein assessed as p24 antigen production at 4.88 uM measured 7 days post infection by ELISA; type: functional; details: Human immunodeficiency virus 1, NL4.3, CCRF-CEM, 168 h
Method in brief: (§1)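 CD4+ T-cell line CEM-GFP infected with HIV-1 NL4.3 at MOI 0.05, monitored by GFP under the microscope. Each sample tested at a single concentration, its highest noncytotoxic concentration, for up to 7 days post infection. Day-7 culture supernatant assayed for virus by p24 antigen capture ELISA; % inhibition of replication reported. AZT positive control.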

[2] = test system: Human immunodeficiency virus 1; assay: Antiviral activity against 0.05 MOI Human immunodeficiency virus 1 NL4.3 infected in human CEM cells expressing green fluorescent protein assessed as p24 antigen production at 2.24 uM measured 7 days post infection by ELISA; type: functional; details: Human immunodeficiency virus 1, NL4.3, CCRF-CEM, 168 h; method in brief: as §1
[3] = test system: Human immunodeficiency virus 1; assay: Antiviral activity against 0.05 MOI Human immunodeficiency virus 1 NL4.3 infected in human CEM cells expressing green fluorescent protein assessed as p24 antigen production measured 7 days post infection by ELISA; type: functional, organism-based; details: Human immunodeficiency virus 1, NL4.3, CCRF-CEM, 168 h
Method in brief: (§2)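 CEM-GFP cells infected with HIV-1 NL4.3 (MOI 0.05) and cultured with samples over a concentration range up to 7 days post infection. p24 antigen capture ELISA on day-7 supernatant. EC50 is the concentration giving 50% inhibition of infected cells. Therapeutic index is CC50 in uninfected cells (MTT, 48 h) divided by EC50.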

[4] = test system: Human immunodeficiency virus 1; assay: Antiviral activity against 0.05 MOI Human immunodeficiency virus 1 NL4.3 infected in human CEM cells expressing green fluorescent protein assessed as p24 antigen production at 4.32 uM measured 7 days post infection by ELISA; type: functional; details: Human immunodeficiency virus 1, NL4.3, CCRF-CEM, 168 h; method in brief: as §1
[5] = target: Human immunodeficiency virus type 1 reverse transcriptase (Human immunodeficiency virus 1) (UniProt Q72547); assay: Inhibition of Human immunodeficiency virus 1 NL4.3 reverse transcriptase activity at 20 ug/ml
[6] = Cytotoxicity against human CEM cells expressing green fluorescent protein after 48 hrs by MTT assay; type: cell-based, CCRF-CEM
Method in brief: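 Uninfected CEM-GFP cells seeded at 2×10^4 cells/well with samples at several concentrations, untreated and vehicle-treated controls, 48 h. MTT reagent (5 mg/ml stock) added, formazan solubilised, absorbance read at 540 nm. CC50 is the concentration giving 50% cytotoxicity.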

[7] = Therapeutic index, ratio of CC50 for human CEM cells expressing green fluorescent protein to EC50 for Human immunodeficiency virus 1 NL4.3; type: cell-based, CCRF-CEM; details: read-out: TI; method in brief: as §2
[8] = test system: Human immunodeficiency virus 1; assay: Antiviral activity against 0.05 MOI Human immunodeficiency virus 1 NL4.3 infected in human CEM cells expressing green fluorescent protein assessed as p24 antigen production at 5.31 uM measured 7 days post infection by ELISA; type: functional; details: Human immunodeficiency virus 1, NL4.3, CCRF-CEM, 168 h; method in brief: as §1
[9] = test system: Human immunodeficiency virus 1; assay: Antiviral activity against 0.05 MOI Human immunodeficiency virus 1 NL4.3 infected in human CEM cells expressing green fluorescent protein assessed as p24 antigen production at 5.30 uM measured 7 days post infection by ELISA; type: functional; details: Human immunodeficiency virus 1, NL4.3, CCRF-CEM, 168 h; method in brief: as §1
[10] = test system: Human immunodeficiency virus 1; assay: Antiviral activity against 0.05 MOI Human immunodeficiency virus 1 NL4.3 infected in human CEM cells expressing green fluorescent protein assessed as p24 antigen production at 1.03 uM measured 7 days post infection by ELISA; type: functional; details: Human immunodeficiency virus 1, NL4.3, CCRF-CEM, 168 h; method in brief: as §1
[11] = test system: Human immunodeficiency virus 1; assay: Antiviral activity against 0.05 MOI Human immunodeficiency virus 1 NL4.3 infected in human CEM cells expressing green fluorescent protein assessed as p24 antigen production at 21.65 uM measured 7 days post infection by ELISA; type: functional; details: Human immunodeficiency virus 1, NL4.3, CCRF-CEM, 168 h; method in brief: as §1
[12] = test system: Human immunodeficiency virus 1; assay: Antiviral activity against 0.05 MOI Human immunodeficiency virus 1 NL4.3 infected in human CEM cells expressing green fluorescent protein assessed as p24 antigen production at 18.03 uM measured 7 days post infection by ELISA; type: functional; details: Human immunodeficiency virus 1, NL4.3, CCRF-CEM, 168 h; method in brief: as §1
[13] = test system: Human immunodeficiency virus 1; assay: Antiviral activity against 0.05 MOI Human immunodeficiency virus 1 NL4.3 infected in human CEM cells expressing green fluorescent protein assessed as p24 antigen production at 1.95 uM measured 7 days post infection by ELISA; type: functional; details: Human immunodeficiency virus 1, NL4.3, CCRF-CEM, 168 h; method in brief: as §1
[14] = test system: Human immunodeficiency virus 1; assay: Antiviral activity against 0.05 MOI Human immunodeficiency virus 1 NL4.3 infected in human CEM cells expressing green fluorescent protein assessed as p24 antigen production at 0.29 uM measured 7 days post infection by ELISA; type: functional; details: Human immunodeficiency virus 1, NL4.3, CCRF-CEM, 168 h; method in brief: as §1
[15] = test system: Human immunodeficiency virus 1; assay: Antiviral activity against 0.05 MOI Human immunodeficiency virus 1 NL4.3 infected in human CEM cells expressing green fluorescent protein assessed as p24 antigen production at 4.62 uM measured 7 days post infection by ELISA; type: functional; details: Human immunodeficiency virus 1, NL4.3, CCRF-CEM, 168 h; method in brief: as §1
[16] = test system: Human immunodeficiency virus 1; assay: Antiviral activity against 0.05 MOI Human immunodeficiency virus 1 NL4.3 infected in human CEM cells expressing green fluorescent protein assessed as p24 antigen production at 5 uM measured 7 days post infection by ELISA; type: functional; details: Human immunodeficiency virus 1, NL4.3, CCRF-CEM, 168 h; method in brief: as §1
[17] = test system: Human immunodeficiency virus 1; assay: Antiviral activity against 0.05 MOI Human immunodeficiency virus 1 NL4.3 infected in human CEM cells expressing green fluorescent protein assessed as p24 antigen production at 2.10 uM measured 7 days post infection by ELISA; type: functional; details: Human immunodeficiency virus 1, NL4.3, CCRF-CEM, 168 h; method in brief: as §1
[18] = test system: Human immunodeficiency virus 1; assay: Antiviral activity against 0.05 MOI Human immunodeficiency virus 1 NL4.3 infected in human CEM cells expressing green fluorescent protein assessed as p24 antigen production at 15.52 uM measured 7 days post infection by ELISA; type: functional; details: Human immunodeficiency virus 1, NL4.3, CCRF-CEM, 168 h; method in brief: as §1
[19] = test system: Human immunodeficiency virus 1; assay: Antiviral activity against 0.05 MOI Human immunodeficiency virus 1 NL4.3 infected in human CEM cells expressing green fluorescent protein assessed as p24 antigen production at 1.05 uM measured 7 days post infection by ELISA; type: functional; details: Human immunodeficiency virus 1, NL4.3, CCRF-CEM, 168 h; method in brief: as §1
[20] = target: Human immunodeficiency virus type 1 reverse transcriptase (Human immunodeficiency virus 1) (UniProt Q72547); assay: Inhibition of Human immunodeficiency virus 1 NL4.3 reverse transcriptase activity at 200 ug/ml
Method in brief: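 HIV-1 RT inhibition measured with a colorimetric reverse transcriptase assay kit, following the manufacturer's protocol; nevirapine served as the positive control.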

[21] = test system: Human immunodeficiency virus 1; assay: Antiviral activity against 0.05 MOI Human immunodeficiency virus 1 NL4.3 infected in human CEM cells expressing green fluorescent protein assessed as p24 antigen production at 4.69 uM measured 7 days post infection by ELISA; type: functional; details: Human immunodeficiency virus 1, NL4.3, CCRF-CEM, 168 h; method in brief: as §1
[22] = test system: Human immunodeficiency virus 1; assay: Antiviral activity against 0.05 MOI Human immunodeficiency virus 1 NL4.3 infected in human CEM cells expressing green fluorescent protein assessed as p24 antigen production at 9.77 uM measured 7 days post infection by ELISA; type: functional; details: Human immunodeficiency virus 1, NL4.3, CCRF-CEM, 168 h; method in brief: as §1
[23] = test system: Human immunodeficiency virus 1; assay: Antiviral activity against 0.05 MOI Human immunodeficiency virus 1 NL4.3 infected in human CEM cells expressing green fluorescent protein assessed as p24 antigen production at 0.02 uM measured 7 days post infection by ELISA; type: functional; details: Human immunodeficiency virus 1, NL4.3, CCRF-CEM, 168 h; method in brief: as §1

COc1ccc2cc3[n+](cc2c1OC(=O)c1ccc(F)c(C(F)(F)F)c1)CCc1cc2c(cc1-3)OCO2
inhibition at 4.88 µM [1]: 0%

COc1ccc2cc3[n+](cc2c1OC(=O)Cc1cccs1)CCc1cc2c(cc1-3)OCO2
inhibition at 2.24 µM [2]: 0%

COc1ccc2cc3[n+](cc2c1OC(=O)c1ccc(F)cc1F)CCc1cc2c(cc1-3)OCO2
EC50 [3]: 950 nM
inhibition at 4.32 µM [4]: 71.7%
inhibition [5]: 99%
CC50 at 48 h [6]: 57100 nM
selectivity ratio [7]: 60.1

COc1ccc2cc3[n+](cc2c1OC(=O)c1ccc2c(c1)OCO2)CCc1cc2c(cc1-3)OCO2
inhibition at 5.31 µM [8]: 45.6%

COc1ccc2cc3[n+](cc2c1OC(=O)c1ccc(SC)cc1)CCc1cc2c(cc1-3)OCO2
inhibition at 5.3 µM [9]: 0%

COc1ccc2cc3[n+](cc2c1OC(=O)C12CC4CC(CC(C4)C1)C2)CCc1cc2c(cc1-3)OCO2
inhibition at 1.03 µM [10]: 64.2%

COc1ccc2cc3[n+](cc2c1OC(=O)c1ccc(F)c(F)c1)CCc1cc2c(cc1-3)OCO2
inhibition at 21.65 µM [11]: 0%

COc1ccc2cc3[n+](cc2c1OC(=O)c1ccco1)CCc1cc2c(cc1-3)OCO2
inhibition at 18.03 µM [12]: 22.6%

COc1ccc2cc3[n+](cc2c1OC(=O)c1c(F)cccc1C(F)(F)F)CCc1cc2c(cc1-3)OCO2
inhibition at 1.95 µM [13]: 0%

COc1ccc2cc3[n+](cc2c1OC)CCc1cc2c(cc1-3)OCO2 [BERBERINE CHLORIDE]
EC50 [3]: 130 nM
inhibition at 0.29 µM [14]: 66%
inhibition [5]: 94%
CC50 at 48 h [6]: 2090 nM
selectivity ratio [7]: 16.1

COc1ccc2cc3[n+](cc2c1OC(=O)c1cccs1)CCc1cc2c(cc1-3)OCO2
EC50 [3]: 1820 nM
inhibition [5]: 99%
inhibition at 4.62 µM [15]: 73.1%
CC50 at 48 h [6]: 91900 nM
selectivity ratio [7]: 50.5

Cc1cn([C@H]2C[C@H](N=[N+]=[N-])[C@@H](CO)O2)c(=O)[nH]c1=O [ZIDOVUDINE]
EC50 [3]: 1050 nM
inhibition at 5 µM [16]: 89.8%

COc1ccc2cc3[n+](cc2c1OC(=O)c1ccc2ccccc2c1)CCc1cc2c(cc1-3)OCO2
inhibition at 2.1 µM [17]: 58.8%

COc1ccc2cc3[n+](cc2c1O)CCc1cc2c(cc1-3)OCO2 [BERBERRUBINE CHLORIDE]
inhibition at 15.52 µM [18]: 77%
EC50 [3]: 2800 nM
inhibition [5]: 99%
CC50 at 48 h [6]: 169000 nM
selectivity ratio [7]: 60.4

COc1ccc2cc3[n+](cc2c1OC(=O)c1ccc(F)cc1C(F)(F)F)CCc1cc2c(cc1-3)OCO2
inhibition at 4.88 µM [1]: 0%

COc1ccc2cc3[n+](cc2c1OC(=O)c1cccc2ccccc12)CCc1cc2c(cc1-3)OCO2
inhibition at 1.05 µM [19]: 0%

COc1cc2c(cc1OC)[C@@H]1Cc3ccc(OC)c(OC)c3CN1CC2
inhibition [20]: 25%

COc1ccc2cc3[n+](cc2c1OC(=O)c1ccccc1)CCc1cc2c(cc1-3)OCO2
inhibition at 4.69 µM [21]: 37.2%

COc1ccc2cc3[n+](cc2c1OC(=O)c1ccc(C(F)(F)F)cc1F)CCc1cc2c(cc1-3)OCO2
inhibition at 9.77 µM [22]: 23.4%

COc1ccc(C(=O)Oc2c(OC)ccc3cc4[n+](cc23)CCc2cc3c(cc2-4)OCO3)cc1
inhibition at 0.02 µM [23]: 44.3%
